Measurements: ChEMBL document CHEMBL2086304, “Synthesis and in vitro antimycobacterial and isocitrate lyase inhibition properties of novel 2-methoxy-2'-hydroxybenzanilides, their thioxo analogues and benzoxazoles” (Eur J Med Chem, 2012)
Values after ≈ are worked out from the molar mass of the structure shown.

Assays:
[1] = test system: Mycobacterium tuberculosis; test: Antimycobacterial activity against Mycobacterium tuberculosis 331/88 after 14 days by micromethod; assay type: functional; conditions: 331/88, 336 h
Procedure, shortened: (§1)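 Inocula: M. tuberculosis My 331/88 at 10^-3 dilution, M. avium My 330/88 at 10^-5, M. kansasii My 235/80 and clinical isolate 6509/96 at 10^-4. Compounds added in DMSO at 1000 down to 0.5 (twofold series). Read at 14 and 21 days, plus 7 days for M. kansasii. MIC taken as lowest concentration inhibiting growth.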

[2] = test system: Mycobacterium tuberculosis; test: Antimycobacterial activity against Mycobacterium tuberculosis 331/88 after 21 days by micromethod; assay type: functional; conditions: 331/88, 504 h; procedure, shortened: as §1
Mycobacterium avium [3] = test: Antimycobacterial activity against isoniazid resistance Mycobacterium avium 330/88 after 14 days by micromethod; assay type: functional; conditions: 330/88, 336 h; procedure, shortened: as §1
Mycobacterium avium [4] = test: Antimycobacterial activity against isoniazid resistance Mycobacterium avium 330/88 after 21 days by micromethod; assay type: functional; conditions: 330/88, 504 h; procedure, shortened: as §1
Mycobacterium kansasii [5] = test: Antimycobacterial activity against Mycobacterium kansasii 6509/96 clinical isolate after 7 days by micromethod; assay type: functional; conditions: 6509/96, 168 h; procedure, shortened: as §1
Mycobacterium kansasii [6] = test: Antimycobacterial activity against isoniazid resistance Mycobacterium kansasii 225/80 after 7 days by micromethod; assay type: functional; conditions: 225/80, 168 h
Mycobacterium kansasii [7] = test: Antimycobacterial activity against isoniazid resistance Mycobacterium kansasii 225/80 after 14 days by micromethod; assay type: functional; conditions: 225/80, 336 h
Mycobacterium kansasii [8] = test: Antimycobacterial activity against isoniazid resistance Mycobacterium kansasii 225/80 after 21 days by micromethod; assay type: functional; conditions: 225/80, 504 h
Mycobacterium kansasii [9] = test: Antimycobacterial activity against Mycobacterium kansasii 6509/96 clinical isolate after 14 days by micromethod; assay type: functional; conditions: 6509/96, 336 h; procedure, shortened: as §1
Mycobacterium kansasii [10] = test: Antimycobacterial activity against Mycobacterium kansasii 6509/96 clinical isolate after 21 days by micromethod; assay type: functional; conditions: 6509/96, 504 h; procedure, shortened: as §1
[11] = biological target: T1, Isocitrate lyase (Mycobacterium tuberculosis) (UniProt P9WKK7); test: Inhibition of Mycobacterium tuberculosis H37Rv isocitrate lyase expressed in Escherichia coli HB101 at 10 umol/L
T1 sequence (whole entry): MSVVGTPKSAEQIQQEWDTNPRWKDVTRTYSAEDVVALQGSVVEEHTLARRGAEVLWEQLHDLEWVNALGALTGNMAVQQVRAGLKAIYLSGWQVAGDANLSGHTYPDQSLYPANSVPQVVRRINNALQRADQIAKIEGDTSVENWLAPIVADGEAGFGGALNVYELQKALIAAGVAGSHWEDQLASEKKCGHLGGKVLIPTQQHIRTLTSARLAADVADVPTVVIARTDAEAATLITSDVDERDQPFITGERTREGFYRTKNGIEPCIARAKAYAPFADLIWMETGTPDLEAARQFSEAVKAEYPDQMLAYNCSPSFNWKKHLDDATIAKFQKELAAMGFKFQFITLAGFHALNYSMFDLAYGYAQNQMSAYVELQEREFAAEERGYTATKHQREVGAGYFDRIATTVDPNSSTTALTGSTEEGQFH
Procedure, shortened: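 Isocitrate lyase assayed per Dixon–Kornberg in 96-well format. Buffer: 50 mmol/L KH2PO4, 4 mmol/L MgCl2, 4 mmol/L phenylhydrazine, 12 mmol/L cysteine, pH 7.0. Glyoxylate phenylhydrazone read at 324 nm. Compounds added in DMSO, with DMSO-alone inhibition subtracted.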

HepG2 = test: Cytotoxicity against human HepG2 cells after 24 hrs by CellTiter-96 cell viability assay; assay type: functional, cell-based; conditions: HepG2, 24 h
Procedure, shortened: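 Hep G2 human hepatic cells (passage 12), 10,000 per well, grown 24 h at 37 °C, 5% CO2 in MEM with 1% glutamine, 10% FBS and 1% nonessential amino acids. Compounds in DMSO at eight increasing concentrations, quadruplicate, 24 h at 37 °C. Kit reagent added, 1.5 h at 37 °C, absorbance 490 nm. IC50 is the concentration reducing viability to 50% of control.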

[12] = Selectivity index, ratio of IC50 for human HepG2 cells to MIC for Mycobacterium tuberculosis 331/88 after 14 days; assay type: functional
Procedure, shortened: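 Cytotoxicity in Hep G2 cells (passage 12), 10,000 cells/well, in MEM with 10% FBS, 1% glutamine and 1% nonessential amino acids. Cells preincubated 24 h, 37 °C, 5% CO2. Compounds in DMSO at eight concentrations in quadruplicate, 24 h. MTS-type reagent added for 1.5 h, A490 read, IC50 taken at 50% viability. SI = this IC50 over the 14-day M. tuberculosis MIC.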

| SMILES | MIC [1] | MIC [2] | MIC (Mycobacterium avium [3]) | MIC (Mycobacterium avium [4]) | MIC (Mycobacterium kansasii [5]) | MIC (Mycobacterium kansasii [6]) | MIC (Mycobacterium kansasii [7]) | MIC (Mycobacterium kansasii [8]) | MIC (Mycobacterium kansasii [9]) | MIC (Mycobacterium kansasii [10]) | inhibition [11] | IC50 (HepG2) | Selectivity Index [12] |
| --- | --- | --- | --- | --- | --- | --- | --- | --- | --- | --- | --- | --- | --- |
| COc1cc(Cl)ccc1C(=O)Nc1ccc(Cl)cc1O | 8 µM (≈ 2.5 µg/mL) | 8 µM (≈ 2.5 µg/mL) | 62.5 µM (≈ 19.5 µg/mL) | 125 µM (≈ 39 µg/mL) | 16 µM (≈ 4.99 µg/mL) | 62.5 µM (≈ 19.5 µg/mL) | 62.5 µM (≈ 19.5 µg/mL) | 125 µM (≈ 39 µg/mL) | 62.5 µM (≈ 19.5 µg/mL) | 62.5 µM (≈ 19.5 µg/mL) | 4% | 7.34 µM | 0.92 |
| COc1ccc(Cl)cc1C(=S)Nc1cc(Br)ccc1O | 16 µM (≈ 5.96 µg/mL) | 32 µM (≈ 11.9 µg/mL) | 32 µM (≈ 11.9 µg/mL) | 32 µM (≈ 11.9 µg/mL) | 16 µM (≈ 5.96 µg/mL) | 8 µM (≈ 2.98 µg/mL) | 16 µM (≈ 5.96 µg/mL) | 16 µM (≈ 5.96 µg/mL) | 16 µM (≈ 5.96 µg/mL) | 32 µM (≈ 11.9 µg/mL) | 8% | 8.74 µM | 0.55 |
| COc1ccc(Cl)cc1C(=S)Nc1cc(C(F)(F)F)ccc1O | 32 µM (≈ 11.6 µg/mL) | 32 µM (≈ 11.6 µg/mL) | 62.5 µM (≈ 22.6 µg/mL) | 62.5 µM (≈ 22.6 µg/mL) | 16 µM (≈ 5.79 µg/mL) | 32 µM (≈ 11.6 µg/mL) | 62.5 µM (≈ 22.6 µg/mL) | 62.5 µM (≈ 22.6 µg/mL) | 32 µM (≈ 11.6 µg/mL) | 32 µM (≈ 11.6 µg/mL) | 8% | 5.86 µM | 0.18 |
| COc1cc(Cl)ccc1C(=S)Nc1ccc(Cl)cc1O | 16 µM (≈ 5.25 µg/mL) | 32 µM (≈ 10.5 µg/mL) | 32 µM (≈ 10.5 µg/mL) | 32 µM (≈ 10.5 µg/mL) | 16 µM (≈ 5.25 µg/mL) | 16 µM (≈ 5.25 µg/mL) | 32 µM (≈ 10.5 µg/mL) | 62.5 µM (≈ 20.5 µg/mL) | 32 µM (≈ 10.5 µg/mL) | 32 µM (≈ 10.5 µg/mL) | 10% | 5.11 µM | 0.32 |
| COc1cc(Cl)ccc1C(=O)Nc1cc(Br)ccc1O | 125 µM (≈ 44.6 µg/mL) | 125 µM (≈ 44.6 µg/mL) | 62.5 µM (≈ 22.3 µg/mL) | 62.5 µM (≈ 22.3 µg/mL) | 62.5 µM (≈ 22.3 µg/mL) | 62.5 µM (≈ 22.3 µg/mL) | 62.5 µM (≈ 22.3 µg/mL) | 62.5 µM (≈ 22.3 µg/mL) | 62.5 µM (≈ 22.3 µg/mL) | 62.5 µM (≈ 22.3 µg/mL) | 0% | 5.63 µM | 0.05 |
| COc1ccc(Cl)cc1C(=O)Nc1ccc(Br)cc1O | 4 µM (≈ 1.43 µg/mL) | 8 µM (≈ 2.85 µg/mL) | 500 µM (≈ 178 µg/mL) | 500 µM (≈ 178 µg/mL) | 250 µM (≈ 89.2 µg/mL) | 500 µM (≈ 178 µg/mL) | 500 µM (≈ 178 µg/mL) | 500 µM (≈ 178 µg/mL) | 250 µM (≈ 89.2 µg/mL) | 250 µM (≈ 89.2 µg/mL) | 0% | 7.98 µM | 2 |
| COc1ccc(Cl)cc1C(=S)Nc1ccc(Cl)cc1O | 16 µM (≈ 5.25 µg/mL) | 32 µM (≈ 10.5 µg/mL) | 32 µM (≈ 10.5 µg/mL) | 62.5 µM (≈ 20.5 µg/mL) | 32 µM (≈ 10.5 µg/mL) | 16 µM (≈ 5.25 µg/mL) | 32 µM (≈ 10.5 µg/mL) | 62.5 µM (≈ 20.5 µg/mL) | 32 µM (≈ 10.5 µg/mL) | 32 µM (≈ 10.5 µg/mL) | 0% | 4.45 µM | 0.28 |
| COc1cc(Cl)ccc1C(=S)Nc1cc(Cl)c(Cl)cc1O | 32 µM (≈ 11.6 µg/mL) | 32 µM (≈ 11.6 µg/mL) | 62.5 µM (≈ 22.7 µg/mL) | 62.5 µM (≈ 22.7 µg/mL) | 16 µM (≈ 5.8 µg/mL) | 16 µM (≈ 5.8 µg/mL) | 32 µM (≈ 11.6 µg/mL) | 62.5 µM (≈ 22.7 µg/mL) | 32 µM (≈ 11.6 µg/mL) | 62.5 µM (≈ 22.7 µg/mL) | 0% | 3.16 µM | 0.1 |
| COc1ccc(Cl)cc1C(=O)Nc1cc(Cl)c(Cl)cc1O | 125 µM (≈ 43.3 µg/mL) | 125 µM (≈ 43.3 µg/mL) | 125 µM (≈ 43.3 µg/mL) | 125 µM (≈ 43.3 µg/mL) | 125 µM (≈ 43.3 µg/mL) | 125 µM (≈ 43.3 µg/mL) | 125 µM (≈ 43.3 µg/mL) | 125 µM (≈ 43.3 µg/mL) | 125 µM (≈ 43.3 µg/mL) | 125 µM (≈ 43.3 µg/mL) | 7% | 2.98 µM | 0.02 |
| COc1cc(Cl)ccc1C(=S)Nc1cc(Br)ccc1O | 32 µM (≈ 11.9 µg/mL) | 32 µM (≈ 11.9 µg/mL) | 32 µM (≈ 11.9 µg/mL) | 62.5 µM (≈ 23.3 µg/mL) | 32 µM (≈ 11.9 µg/mL) | 16 µM (≈ 5.96 µg/mL) | 32 µM (≈ 11.9 µg/mL) | 62.5 µM (≈ 23.3 µg/mL) | 32 µM (≈ 11.9 µg/mL) | 62.5 µM (≈ 23.3 µg/mL) | 0% | 6.53 µM | 0.2 |
